Measured values: ChEMBL document CHEMBL1153465, “C5-Modified nucleosides exhibiting anticancer activity” (Bioorg Med Chem Lett, 2009)

Key:
Assay type in all cases: functional
HCT-15 [1] = assay: Cytotoxicity against human HCT15 cells at 10 uM by SRB assay
Outline: (§1)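 Growth inhibition measured at one fixed test concentration by sulforhodamine B assay. Cells were kept in RPMI 1640 plus 5% fetal bovine serum at 37 °C under humidified 5% CO₂. Adriamycin served as positive control. Results are given as […] of cancer cell growth.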

MDA-MB-231 [2] = assay: Cytotoxicity against human MDA-MB-231 cells at 10 uM by SRB assay; outline: as §1
NCI-H23 [3] = assay: Cytotoxicity against human NCI-H23 cells at 10 uM by SRB assay; outline: as §1
PC-3 [4] = assay: Cytotoxicity against human PC3 cells at 10 uM by SRB assay; outline: as §1
HCT-15 [5] = assay: Cytotoxicity against human HCT15 cells by SRB assay
MDA-MB-231 [6] = assay: Cytotoxicity against human MDA-MB-231 cells by SRB assay
NCI-H23 [7] = assay: Cytotoxicity against human NCI-H23 cells by SRB assay
NUGC-3 = assay: Cytotoxicity against human NUGC3 cells by SRB assay
PC-3 [8] = assay: Cytotoxicity against human PC3 cells by SRB assay
ACHN = assay: Cytotoxicity against human ACHN cells by SRB assay

O=c1[nH]c(=O)n([C@H]2C[C@H](O)[C@@H](CO)O2)cc1-c1cn(Cc2ccccc2)nn1
growth, % of control at 10 µM (HCT-15 [1]): 88.3% | growth, % of control at 10 µM (MDA-MB-231 [2]): 103% | growth, % of control at 10 µM (NCI-H23 [3]): 97.5% | growth, % of control at 10 µM (PC-3 [4]): 92.1%

CCCCCc1cc(-c2cn([C@H]3C[C@H](OC(C)=O)[C@@H](COC(C)=O)O3)c(=O)[nH]c2=O)on1
growth, % of control at 10 µM (HCT-15 [1]): 98.7% | growth, % of control at 10 µM (MDA-MB-231 [2]): 91.5% | growth, % of control at 10 µM (NCI-H23 [3]): 88.9% | growth, % of control at 10 µM (PC-3 [4]): 93.9%

CC(C)(C)c1ccc(-c2cc(-c3cn([C@H]4C[C@H](O)[C@@H](CO)O4)c(=O)[nH]c3=O)on2)cc1
growth, % of control at 10 µM (HCT-15 [1]): 79.8% | growth, % of control at 10 µM (MDA-MB-231 [2]): 102% | growth, % of control at 10 µM (NCI-H23 [3]): 98.9% | growth, % of control at 10 µM (PC-3 [4]): 87.9%

CC(=O)OC[C@H]1O[C@@H](n2cc(-c3cn(Cc4ccccc4)nn3)c(=O)[nH]c2=O)C[C@@H]1OC(C)=O
growth, % of control at 10 µM (HCT-15 [1]): 92.3% | growth, % of control at 10 µM (MDA-MB-231 [2]): 102% | growth, % of control at 10 µM (NCI-H23 [3]): 98.2% | growth, % of control at 10 µM (PC-3 [4]): 92.1%

COc1cccc2c1C(=O)c1c(O)c3c(c(O)c1C2=O)C[C@@](O)(C(=O)CO)C[C@@H]3O[C@H]1C[C@H](N)[C@H](O)[C@H](C)O1 [DOXORUBICIN]
GI50 (HCT-15 [5]): 1.64 µM | GI50 (MDA-MB-231 [6]): 0.61 µM | GI50 (NCI-H23 [7]): 0.51 µM | GI50 (NUGC-3): 0.25 µM | GI50 (PC-3 [8]): 0.73 µM | GI50 (ACHN): 0.41 µM

CCc1ccc(Cn2cc(-c3cn([C@H]4C[C@H](OC(C)=O)[C@@H](COC(C)=O)O4)c(=O)[nH]c3=O)nn2)cc1
growth, % of control at 10 µM (HCT-15 [1]): 88% | growth, % of control at 10 µM (MDA-MB-231 [2]): 97.7% | growth, % of control at 10 µM (NCI-H23 [3]): 77.2% | growth, % of control at 10 µM (PC-3 [4]): 91.2%

CC(=O)OC[C@H]1O[C@@H](n2cc(-c3cn(Cc4ccc(C(C)(C)C)cc4)nn3)c(=O)[nH]c2=O)C[C@@H]1OC(C)=O
growth, % of control at 10 µM (HCT-15 [1]): 94.2% | growth, % of control at 10 µM (MDA-MB-231 [2]): 105% | growth, % of control at 10 µM (NCI-H23 [3]): 106% | growth, % of control at 10 µM (PC-3 [4]): 90.4%

CC(=O)OC[C@H]1O[C@@H](n2cc(-c3cc(-c4ccc(C(C)C)cc4)no3)c(=O)[nH]c2=O)C[C@@H]1OC(C)=O
growth, % of control at 10 µM (HCT-15 [1]): 80.9% | growth, % of control at 10 µM (MDA-MB-231 [2]): 83.2% | growth, % of control at 10 µM (NCI-H23 [3]): 108% | growth, % of control at 10 µM (PC-3 [4]): 50.3%

CCc1ccc(-c2cc(-c3cn([C@H]4C[C@H](OC(C)=O)[C@@H](COC(C)=O)O4)c(=O)[nH]c3=O)on2)cc1
growth, % of control at 10 µM (HCT-15 [1]): 92.2% | growth, % of control at 10 µM (MDA-MB-231 [2]): 97.4% | growth, % of control at 10 µM (NCI-H23 [3]): 92.7% | growth, % of control at 10 µM (PC-3 [4]): 62.8%

CC(=O)OC[C@H]1O[C@@H](n2cc(-c3cn(Cc4ccc(C(C)C)cc4)nn3)c(=O)[nH]c2=O)C[C@@H]1OC(C)=O
growth, % of control at 10 µM (HCT-15 [1]): 96.5% | growth, % of control at 10 µM (MDA-MB-231 [2]): 98.1% | growth, % of control at 10 µM (NCI-H23 [3]): 86.7% | growth, % of control at 10 µM (PC-3 [4]): 91.3%

CC(C)(C)c1ccc(Cn2cc(-c3cn([C@H]4C[C@H](O)[C@@H](CO)O4)c(=O)[nH]c3=O)nn2)cc1
growth, % of control at 10 µM (HCT-15 [1]): 96.9% | growth, % of control at 10 µM (MDA-MB-231 [2]): 106% | growth, % of control at 10 µM (NCI-H23 [3]): 95% | growth, % of control at 10 µM (PC-3 [4]): 92.3%

CC(=O)OC[C@H]1O[C@@H](n2cc(-c3cc(-c4ccccc4)no3)c(=O)[nH]c2=O)C[C@@H]1OC(C)=O
growth, % of control at 10 µM (HCT-15 [1]): 92.2% | growth, % of control at 10 µM (MDA-MB-231 [2]): 95% | growth, % of control at 10 µM (NCI-H23 [3]): 91.4% | growth, % of control at 10 µM (PC-3 [4]): 85.5%

CC(=O)OC[C@H]1O[C@@H](n2cc(-c3cc(C)no3)c(=O)[nH]c2=O)C[C@@H]1OC(C)=O
growth, % of control at 10 µM (HCT-15 [1]): 102% | growth, % of control at 10 µM (MDA-MB-231 [2]): 106% | growth, % of control at 10 µM (NCI-H23 [3]): 101% | growth, % of control at 10 µM (PC-3 [4]): 92.4%

CCCc1cc(-c2cn([C@H]3C[C@H](OC(C)=O)[C@@H](COC(C)=O)O3)c(=O)[nH]c2=O)on1
growth, % of control at 10 µM (HCT-15 [1]): 98.8% | growth, % of control at 10 µM (MDA-MB-231 [2]): 102% | growth, % of control at 10 µM (NCI-H23 [3]): 96.9% | growth, % of control at 10 µM (PC-3 [4]): 88.1%

CCCCCCCCc1cc(-c2cn([C@H]3C[C@H](O)[C@@H](CO)O3)c(=O)[nH]c2=O)on1
growth, % of control at 10 µM (HCT-15 [1]): 88.2% | growth, % of control at 10 µM (MDA-MB-231 [2]): 96.7% | growth, % of control at 10 µM (NCI-H23 [3]): 120% | growth, % of control at 10 µM (PC-3 [4]): 77.3%

CCCCc1ccc(-c2cc(-c3cn([C@H]4C[C@H](OC(C)=O)[C@@H](COC(C)=O)O4)c(=O)[nH]c3=O)on2)cc1
growth, % of control at 10 µM (HCT-15 [1]): 71.4% | growth, % of control at 10 µM (MDA-MB-231 [2]): 72.2% | growth, % of control at 10 µM (NCI-H23 [3]): 97.4% | growth, % of control at 10 µM (PC-3 [4]): 30.4%

CC(=O)OC[C@H]1O[C@@H](n2cc(-c3cc(-c4ccc(C(C)(C)C)cc4)no3)c(=O)[nH]c2=O)C[C@@H]1OC(C)=O
growth, % of control at 10 µM (HCT-15 [1]): 53.8% | growth, % of control at 10 µM (MDA-MB-231 [2]): 69.3% | growth, % of control at 10 µM (NCI-H23 [3]): 112% | growth, % of control at 10 µM (PC-3 [4]): 27.5%
